Consider eight compounds from ChEMBL document CHEMBL1287649, “Synthesis and anti-tubercular and antimicrobial activities of some 2r,4c-diaryl-3-azabicyclo[3.3.1]nonan-9-one N-isonicotinoylhydrazone derivatives” (2010).

In experiment [1] the test system is Mycobacterium tuberculosis. Description: Antitubercular activity against isoniazid-resistant Mycobacterium tuberculosis assessed as reduction of relative light unit at 1 ug/ml after 72 hrs by luciferase reporter phage assay relative to control. The experiment is classed as functional. Set-up: scale not given: the % may be the effect or the level left. In outline: (§1)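 Luciferase reporter phage assay. Luminescence (RLU) integrated for 10 s on a luminometer, in duplicate per sample and averaged. Percent RLU reduction calculated against untreated control. Run repeated if the control mean RLU was below 1000.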
(In general: Reporter assays use an easily measured gene product as a stand-in for the process of interest.)

Experiment [2] relates to Mycobacterium tuberculosis. Description: Antitubercular activity against isoniazid-resistant Mycobacterium tuberculosis assessed as reduction of relative light unit at 2 ug/ml after 72 hrs by luciferase reporter phage assay relative to control. Format: functional. Set-up: scale not given: the % may be the effect or the level left. In outline: as §1

For the compound `O=C(N/N=C1\C2CCCC1[C@H](c1ccc(Cl)cc1)N[C@@H]2c1ccc(Cl)cc1)c1ccncc1`, the Activity was 63.61% in experiment [1] and 73.28% in experiment [2].
For `O=C(N/N=C1\C2CCCC1[C@H](c1ccccc1)N[C@@H]2c1ccccc1)c1ccncc1`, the Activity in experiment [1] was determined as 69.6%; in experiment [2], 77.52%.
For `Cc1ccc([C@H]2N[C@@H](c3ccc(C)cc3)C3CCCC2/C3=N\NC(=O)c2ccncc2)cc1`, the values for the Activity in experiment [1] and in experiment [2] were 62.3% and 71.07%, respectively.
On to `COc1ccc([C@H]2N[C@@H](c3ccc(OC)cc3)C3CCCC2/C3=N\NC(=O)c2ccncc2)cc1`, for which the figures for the Activity in experiment [1] and in experiment [2] were 67.07% and 74.19%, respectively.
Take `O=C(N/N=C1\C2CCCC1[C@H](c1ccc(F)cc1)N[C@@H]2c1ccc(F)cc1)c1ccncc1`: the Activity was 67.63% in experiment [1] and 75.08% in experiment [2].
`COc1cccc([C@H]2N[C@@H](c3cccc(OC)c3)C3CCCC2/C3=N\NC(=O)c2ccncc2)c1`: the Activity in experiment [1] came out at 69.18%; in experiment [2], 78.33%.
`O=C(N/N=C1\C2CCCC1[C@H](c1cccc(Cl)c1)N[C@@H]2c1cccc(Cl)c1)c1ccncc1`: the figures for the Activity in experiment [1] and in experiment [2] were 65.42% and 75.83%, respectively.
The like results for `NNC(=O)c1ccncc1` [ISONIAZID] were, in that order, 89.65% and 95.85%.
